Experimental data of several laboratories.
Lines come from different studies, so protocols differ.
ABCB11: Bile salt export pump (ABCB11, Homo sapiens, UniProt O95342)
KCNH2: Voltage-gated inwardly rectifying potassium channel KCNH2 (KCNH2, Homo sapiens, UniProt Q12809)

SMILES	target or system	test	system	conditions	endpoint	value
CC(C)n1cc(C#N)c2cc(-n3cc(C(=O)O)cn3)ccc21			human, plasma	oral, 50 mg, single dose, fasted, healthy volunteers	Tmax	2.75 h
COc1nc(-c2cccc(-c3ccccc3)c2C)ccc1CNCCNC(=O)CCCCCCCCCCC(=O)N1CCN(CCNC(=O)c2cc3c(=O)n4cccc(C)c4nc3n(CCc3cccs3)c2=N)CC1			male Sprague-Dawley rat, plasma	intraperitoneal, 4 mg/kg	MRT(0-inf)	7.2 h
CC(C)NC(=O)COc1cccc(-c2nc(Nc3ccc4[nH]ncc4c3)c3ccccc3n2)c1	ABCB11	transporter uptake, inhibitor, radiometric			IC50	> 1 µM
CC(=O)N1CCC(C(=O)N2CCN3C(=O)c4cc(-c5ccccc5)ccc4NC(=O)C3C2)CC1 (stereo not shown)	KCNH2	ion current, inhibitor, patch clamp	HEK293	100 µM	inhibition	56.8%
N[C@H]1C(O)O[C@H](CO)[C@@H](O)[C@@H]1O (stereo partly shown)	Caco-2	cell growth or viability, CCK-8		20 mM	viability	101%
NC/C(=C\F)COc1cccc(Cn2c(=S)[nH]c(=O)c3[nH]cnc32)c1	ABCB11	transporter uptake, inhibitor, radiometric		30 µM	inhibition	< 50%
COc1ccc2c(c1)CN(C(=O)CCN1CCC(Cc3ccccc3)CC1)CC[S@@+]2[O-]			male human, plasma	intravenous, 0.6 mg/kg, healthy volunteers	Tmax	0 h
C[C@H]1Oc2cc(cnc2N)-c2c(nn(C)c2C#N)CN(C)C(=O)c2ccc(F)cc21			male Sprague-Dawley rat, plasma	oral, 5 mg/kg, single dose	MRT(0-inf)	8.14 h
CCOC(=O)C1=C(CN2CCC[C@@H]2C(=O)Nc2ccc(B(O)O)cc2)NC(c2nccs2)=N[C@H]1c1ccc(F)cc1Br	KCNH2	ion current, inhibitor, patch clamp	HEK293	100 µM, pH 7.4	inhibition	94.8%
CCn1c(=O)c(-c2cc[nH]n2)cc2c(C)nc(N)nc21	RD	cell growth or viability, MTT			CC50	6.53 µM
O=C(COc1ccc(Cl)cc1)NC12CC(c3nnc([C@H]4C[C@@H](OC(F)(F)F)C4)o3)(C1)C2			human, plasma	oral, 800 mg, single dose, fasted, healthy volunteers	Tmax	36 h
CN1C[C@H](COc2nccc3c(NCc4ccco4)cc(Cl)nc23)OC1=O	KCNH2	ion current, inhibitor	HEK293	3 µM	inhibition	7%
COc1cc(N)c(Cl)cc1C(=O)NC1CCN(CCCOc2ccc(F)cc2)CC1OC (stereo not shown)	KCNH2	ion current, inhibitor, patch clamp	HEK293	1 nM, pH 7.4	inhibition	8.73%
COc1cccc(OC)c1-c1cc(C(=O)NC2(C(=O)O)C3CC4CC(C3)CC2C4)nn1-c1ccc(C(=O)N(C)CCCN(C)CCCN(C)C(=O)CN2CCN(CC(=O)[O-])CCN(CC(=O)[O-])CCN(CC(=O)[O-])CC2)cc1C(C)C.[177Lu+3] (stereo not shown)	HT-29		bone	4 h, tumour-bearing	tracer uptake	1.8 %ID/g
Cn1c(=O)c2[nH]cnc2n(C)c1=O			male Sprague-Dawley rat, plasma	intravenous, 22.5 mg/kg	MRT(0-t)	2.61 h
CC(C)n1ncc2c(C(=O)NCC3(C)CNC3)cc(C3CC3)nc21	RD	cell growth or viability, neutral red		0.33 µM	viability	98.1%
